Data published in ChEMBL document CHEMBL4004850, “Rational design of reversible inhibitors for trehalose 6-phosphate phosphatases” (Eur J Med Chem, 2017).

Experiments:
[1] = system: Ascaris suum; experiment: Activity at Ascaris suum T6PP
[2] = system: Ascaris suum; experiment: Inhibition of Ascaris suum T6PP using T6P as substrate assessed as fraction of enzyme unbound with compound by measuring ratio of initial velocities of T6P substrate hydrolysis in presence and absence of compound at 1 mM after 5 mins by BioMol green dye based HTS assay
Outline: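 T6P is at half saturation ([T6P] = Km), with and without 1 mM inhibitor, at 25 °C. Released phosphate is detected with dye (30 min incubation) by A625. The reported value is V_I/V, the initial-velocity ratio.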

[3] = system: Mycobacterium tuberculosis; experiment: Activity at Mycobacterium tuberculosis T6PP
[4] = system: Shigella boydii; experiment: Activity at Shigella boydii T6PP
[5] = system: Shigella boydii; experiment: Inhibition of Shigella boydii T6PP using T6P as substrate assessed as fraction of enzyme unbound with compound by measuring ratio of initial velocities of T6P substrate hydrolysis in presence and absence of compound at 1 mM after 5 mins by BioMol green dye based HTS assay
Outline: (§1)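 Freshly purified St-T6PP or Sb-T6PP (5–25 nM) in 50 mM Hepes pH 7.5, 25 mM NaCl, 2 mM MgCl₂, 5% glycerol at 25 °C. T6P at half saturation (Km) for each enzyme. Hydrolysis rate was compared with and without 1 mM inhibitor; phosphate read at 625 nm after 30 min incubation. The ratio VI/V gives the fraction of enzyme not inhibitor-bound.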

[6] = molecular target: T1, Trehalose-phosphatase (Brugia malayi) (UniProt A8NS89); experiment: Inhibition of Brugia malayi T6PP using T6P as substrate assessed as fraction of enzyme unbound with compound by measuring ratio of initial velocities of T6P substrate hydrolysis in presence and absence of compound at 1 mM […] by BioMol green dye based HTS assay
T1 sequence (whole entry): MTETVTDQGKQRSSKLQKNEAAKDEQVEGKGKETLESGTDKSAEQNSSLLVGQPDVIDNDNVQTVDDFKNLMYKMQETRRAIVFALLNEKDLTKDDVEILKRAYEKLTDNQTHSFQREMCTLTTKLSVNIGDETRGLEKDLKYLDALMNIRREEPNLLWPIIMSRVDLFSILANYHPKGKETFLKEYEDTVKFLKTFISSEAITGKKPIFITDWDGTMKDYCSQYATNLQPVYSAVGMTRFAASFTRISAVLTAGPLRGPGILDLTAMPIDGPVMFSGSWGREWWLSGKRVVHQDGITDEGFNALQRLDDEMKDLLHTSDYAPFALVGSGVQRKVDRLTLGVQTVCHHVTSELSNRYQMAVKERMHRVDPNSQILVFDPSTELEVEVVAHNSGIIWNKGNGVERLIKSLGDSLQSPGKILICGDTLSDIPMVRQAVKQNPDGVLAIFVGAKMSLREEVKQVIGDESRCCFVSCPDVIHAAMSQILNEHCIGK

[7] = system: Salmonella enterica subsp. enterica serovar Typhimurium; experiment: Inhibition of Salmonella typhimurium T6PP using T6P as substrate assessed as fraction of enzyme unbound with compound by measuring ratio of initial velocities of T6P substrate hydrolysis in presence and absence of compound at 1 mM after 5 mins by BioMol green dye based HTS assay; outline: as §1
[8] = system: Salmonella enterica subsp. enterica serovar Typhimurium; experiment: Activity at Salmonella typhimurium T6PP
[9] = molecular target: T2, Trehalose-phosphatase (Brugia malayi, UniProt A8NS89); experiment: Competitive inhibition of Brugia malayi T6PP using T6P as substrate by Lineweaver-Burk plot analysis
T2 sequence (A8NS89 whole entry): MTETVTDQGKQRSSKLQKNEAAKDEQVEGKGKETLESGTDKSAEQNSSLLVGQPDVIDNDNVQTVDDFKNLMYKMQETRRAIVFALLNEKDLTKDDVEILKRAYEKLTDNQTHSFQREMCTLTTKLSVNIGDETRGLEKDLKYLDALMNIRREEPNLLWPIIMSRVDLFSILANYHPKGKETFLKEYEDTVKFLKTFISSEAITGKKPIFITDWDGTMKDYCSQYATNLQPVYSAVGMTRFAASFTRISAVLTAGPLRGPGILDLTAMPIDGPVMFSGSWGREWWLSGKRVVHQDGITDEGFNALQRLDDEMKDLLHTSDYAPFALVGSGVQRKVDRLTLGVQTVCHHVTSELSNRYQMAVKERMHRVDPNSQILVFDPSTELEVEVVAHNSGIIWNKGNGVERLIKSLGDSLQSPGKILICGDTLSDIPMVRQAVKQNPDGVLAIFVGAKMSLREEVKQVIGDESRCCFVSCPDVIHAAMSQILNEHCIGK
Outline: (§2)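 Continuous phosphate-release assay (EnzChek, MESG/purine nucleoside phosphorylase) at 25 °C. Initial velocities of T6P hydrolysis by T6PP were taken at varied T6P with inhibitor at 0, Ki and 2×Ki. Km and Vmax come from double-reciprocal plots.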

[10] = system: Ascaris suum; experiment: Inhibition of Ascaris suum T6PP assessed as Km for substrate using T6P as substrate by Lineweaver-Burk plot analysis; outline: as §2
[11] = system: Ascaris suum; experiment: Inhibition of Ascaris suum T6PP assessed as Vmax for substrate using T6P as substrate by Lineweaver-Burk plot analysis; outline: as §2
[12] = system: Salmonella enterica subsp. enterica serovar Typhimurium; experiment: Inhibition of Salmonella typhimurium T6PP assessed as Km for substrate using T6P as substrate by Lineweaver-Burk plot analysis; outline: as §2
[13] = Inhibition of Salmonella typhimurium T6PP using T6P as substrate by Lineweaver-Burk plot analysis; design: species or system Salmonella enterica subsp. enterica serovar Typhimurium; outline: as §2
[14] = Inhibition of Shigella boydii T6PP using T6P as substrate by Lineweaver-Burk plot analysis; outline: as §2
[15] = system: Bacteroides thetaiotaomicron; details: 200 uM
[16] = system: Salmonella enterica subsp. enterica serovar Typhimurium; experiment: Inhibition of Salmonella typhimurium T6PP assessed as Vmax for substrate using T6P as substrate by Lineweaver-Burk plot analysis; outline: as §2
[17] = system: Escherichia coli; details: 200 uM
[18] = system: Shigella boydii; experiment: Inhibition of Shigella boydii T6PP assessed as Vmax for substrate using T6P as substrate by Lineweaver-Burk plot analysis; outline: as §2
[19] = Inhibition of Ascaris suum T6PP using T6P as substrate by Lineweaver-Burk plot analysis
[20] = system: Shigella boydii; experiment: Inhibition of Shigella boydii T6PP assessed as Km for substrate using T6P as substrate by Lineweaver-Burk plot analysis; outline: as §2
[21] = molecular target: T2, Trehalose-phosphatase; experiment: Reversible competitive inhibition of Brugia malayi T6PP using T6P as substrate by Lineweaver-Burk plot analysis
[22] = substrate: CCCCCCCCc1ccc(O[C@H]2O[C@H](COS(=O)(=O)O)[C@@H](O)[C@H](O)[C@H]2O)cc1; details: Pseudomonas putida KT2440; 200 uM
[23] = substrate: CCCCCCCCc1ccc(O[C@H]2O[C@H](COS(=O)(=O)O)[C@@H](O)[C@H](O)[C@H]2O)cc1; details: Pseudomonas putida KT2440; 200 uM; remark: listed apart in the source
[24] = compound: O=S(=O)(O)OC[C@H]1O[C@@H](Oc2ccccc2)[C@H](O)[C@@H](O)[C@@H]1O; experiment: (§3) Reversible competitive inhibition of Brugia malayi T6PP assessed as Vmax for substrate using T6P as substrate by Lineweaver-Burk plot analysis
[25] = compound: O=S(=O)(O)OC[C@H]1O[C@H](Oc2ccccc2)[C@H](O)[C@@H](O)[C@@H]1O; experiment: as §3
[26] = substrate: O=P(O)(O)OC[C@H]1O[C@@H](Oc2ccccc2)[C@H](O)[C@@H](O)[C@@H]1O; experiment: Activity at Brugia malayi T6PP
[27] = compound: CCCCCCc1ccc(O[C@H]2O[C@H](COS(=O)(=O)O)[C@@H](O)[C@H](O)[C@H]2O)cc1; experiment: (§4) Competitive inhibition of Brugia malayi T6PP assessed as Km for substrate using T6P as substrate by Lineweaver-Burk plot analysis; outline: as §2
[28] = compound: CCCCCCCCc1ccc(O[C@H]2O[C@H](COS(=O)(=O)O)[C@@H](O)[C@H](O)[C@H]2O)cc1; experiment: as §4; outline: as §2
[29] = compound: CCCCCCCCc1ccc(O[C@@H]2O[C@H](COS(=O)(=O)O)[C@@H](O)[C@H](O)[C@H]2O)cc1; experiment: as §4; outline: as §2
[30] = compound: O=S(=O)(O)OC[C@H]1O[C@H](OCc2ccccc2)[C@H](O)[C@@H](O)[C@@H]1O; experiment: as §4; outline: as §2
[31] = compound: O=S(=O)(O)OC[C@H]1O[C@@H](Oc2ccccc2)[C@H](O)[C@@H](O)[C@@H]1O; experiment: (§5) Reversible competitive inhibition of Brugia malayi T6PP assessed as Km for substrate using T6P as substrate by Lineweaver-Burk plot analysis
[32] = compound: O=S(=O)(O)OC[C@H]1O[C@H](Oc2ccccc2)[C@H](O)[C@@H](O)[C@@H]1O; experiment: as §5
[33] = compound: CCCCCCc1ccc(O[C@H]2O[C@H](COS(=O)(=O)O)[C@@H](O)[C@H](O)[C@H]2O)cc1; experiment: (§6) Competitive inhibition of Brugia malayi T6PP assessed as Vmax for substrate using T6P as substrate by Lineweaver-Burk plot analysis; outline: as §2
[34] = compound: CCCCCCCCc1ccc(O[C@H]2O[C@H](COS(=O)(=O)O)[C@@H](O)[C@H](O)[C@H]2O)cc1; experiment: as §6; outline: as §2
[35] = compound: CCCCCCCCc1ccc(O[C@@H]2O[C@H](COS(=O)(=O)O)[C@@H](O)[C@H](O)[C@H]2O)cc1; experiment: as §6; outline: as §2
[36] = compound: O=S(=O)(O)OC[C@H]1O[C@H](OCc2ccccc2)[C@H](O)[C@@H](O)[C@@H]1O; experiment: as §6; outline: as §2

## O=P(O)(O)OC[C@H]1O[C@@H](Oc2ccccc2)[C@H](O)[C@@H](O)[C@@H]1O
[1]
  kcat: 0.96 ×10⁻² /s
[2]
  Ratio: 0.98
[3]
  kcat: 0.71 ×10⁻² /s
[4]
  kcat: 0.71 ×10⁻² /s
[5]
  Ratio: 0.94
[6]
  Ratio: 0.79
[7]
  Ratio: 0.77
[8]
  kcat: 0.41 ×10⁻² /s

## CCCCCCCCc1ccc(O[C@H]2O[C@H](COS(=O)(=O)O)[C@@H](O)[C@H](O)[C@H]2O)cc1
[9]
  Ki: 5.3 µM
[10]
  Km: 406 µM
[11]
  Vmax: 0.48 µM/s
[12]
  Km: 387 µM
[13]
  Ki: 56 µM
[14]
  Ki: 21 µM
[15]
  Vmax: 0.0788 µM/s
[16]
  Vmax: 0.173 µM/s
[17]
  Vmax: 0.0605 µM/s
[18]
  Vmax: 0.897 µM/s
[19]
  Ki: 80 to 84 µM
[20]
  Km: 246 µM

## O=S(=O)(O)OC[C@H]1O[C@H](Oc2ccccc2)[C@H](O)[C@@H](O)[C@@H]1O
[21]
  Ki: 320 µM
[2]
  Ratio: 0.71
[5]
  Ratio: 0.76
[6]
  Ratio: 0.42
[7]
  Ratio: 0.64

B1: D-glycero-beta-D-manno-heptose-1,7-bisphosphate 7-phosphatase (Pseudomonas putida (strain ATCC 47054 / DSM 6125 / NCIMB 11950 /KT2440)), Q88RS0 (protein)
chain: MKLLILDRDGVINYDSDAYIKTLEEWVPIPGSVDAIAQLSKAGWTVAVATNQSGIARGYYPLATLEAMHARLRALVAEQGGEVGHIVYCPHGPDEGCDCRKPKPGMLRAIAEHYQIGLEGVWFVGDSKGDLEAALAVGAQPVLVKTGKGERTLEKGVPETTLIFDDLAAIARELI
[22]
  Vmax: 0.106 µM/s
[23]
  Vmax: 0.0175 µM/s

B2: Trehalose-phosphatase (Brugia malayi), A8NS89 (protein)
chain: MTETVTDQGKQRSSKLQKNEAAKDEQVEGKGKETLESGTDKSAEQNSSLLVGQPDVIDNDNVQTVDDFKNLMYKMQETRRAIVFALLNEKDLTKDDVEILKRAYEKLTDNQTHSFQREMCTLTTKLSVNIGDETRGLEKDLKYLDALMNIRREEPNLLWPIIMSRVDLFSILANYHPKGKETFLKEYEDTVKFLKTFISSEAITGKKPIFITDWDGTMKDYCSQYATNLQPVYSAVGMTRFAASFTRISAVLTAGPLRGPGILDLTAMPIDGPVMFSGSWGREWWLSGKRVVHQDGITDEGFNALQRLDDEMKDLLHTSDYAPFALVGSGVQRKVDRLTLGVQTVCHHVTSELSNRYQMAVKERMHRVDPNSQILVFDPSTELEVEVVAHNSGIIWNKGNGVERLIKSLGDSLQSPGKILICGDTLSDIPMVRQAVKQNPDGVLAIFVGAKMSLREEVKQVIGDESRCCFVSCPDVIHAAMSQILNEHCIGK
[24]
  Vmax: 0.57 µM/s
[25]
  Vmax: 0.496 µM/s
[26]
  kcat: 1.4 ×10⁻² /s
[27]
  Km: 234 µM
[28]
  Km: 229 µM
[29]
  Km: 156 µM
[30]
  Km: 127 µM
[31]
  Km: 126 µM
[32]
  Km: 109 µM
[33]
  Vmax: 0.375 µM/s
[34]
  Vmax: 0.924 µM/s
[35]
  Vmax: 0.584 µM/s
[36]
  Vmax: 0.457 µM/s
